“And” between values parts separate entries of the source, which are not always exact repeats. Equal values may be shown once.
Assays:
[1] = system: Mus musculus; test: (§1) Compound was evaluated for the antitumor activity against L1210 leukemia in mice at 100 mg/kg dose; format: functional
Summary of the method: (§2)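 CDF1 mice, 10^5 L1210 ascites cells implanted ip (from 7-day donor tumors, saline-diluted). Dosed ip once daily for 6 days from 24 h post-implant, 50-150 mg/kg, as Tween 80/saline suspension. Five mice per group, vehicle-treated controls. Read-out: % T/C, mean survival of treated/control ×100.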

[2] = system: Mus musculus; test: Compound was evaluated for the antitumor activity against L1210 leukemia in mice at 50 mg/kg dose; format: functional
Summary of the method: (§3)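 L1210 ascites leukemia serially passaged in CDF1 mice; 10^5 cells implanted ip. Compounds homogenized in drops of 20% aqueous Tween 80, brought to volume with isotonic saline, given ip as fine suspensions once daily for 6 consecutive days starting 24 h after implantation. Five mice per group; vehicle controls. Endpoint: % T/C = mean survival treated/control × 100; body-weight change tracked toxicity.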

[3] = system: Mus musculus; test: Compound was evaluated for the antitumor activity against L1210 leukemia in mice at 150 mg/kg dose; format: functional; summary of the method: as §3
[4] = species: Mus musculus; test: Compound was evaluated for the antineoplastic activity against L1210 leukemia in mice.; format: functional; summary of the method: as §2
[5] = system: Mus musculus; test: Compound was evaluated for the antitumor activity as average change in body weight against L1210 leukemia in mice at 100 mg/kg dose; format: functional
Summary of the method: (§4)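 CDF1 mice carrying ip L1210 ascites (10^5 cells), dosed ip daily for 6 consecutive days starting 24 h after implant, in Tween 80/isotonic saline suspension. Five mice per group. Toxicity taken as mean percent body weight change from start to end of therapy.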

[6] = system: Mus musculus; test: Compound was evaluated for the antitumor activity as average change in body weight against L1210 leukemia in mice at 150 mg/kg dose; format: functional; summary of the method: as §4
[7] = system: Mus musculus; test: Compound was evaluated for the antitumor activity as average change in body weight against L1210 leukemia in mice at 50 mg/kg dose; format: functional; summary of the method: as §4
[8] = Compound was evaluated for relative alkylating activity
[9] = system: Mus musculus; test: as §1; format: functional; summary of the method: as §3; remark: listed apart in the source
[10] = system: Mus musculus; test: Compound was evaluated for the antitumor activity as average change in body weight against L1210 leukemia in mice 100 mg/kg dose; format: functional; summary of the method: as §4
[11] = system: Mus musculus; test: Compound was evaluated for the antitumor activity as average change in body weight against L1210 leukemia in mice 150 mg/kg dose; format: functional; summary of the method: as §4

SMILES	T/C [2] [%]	Max T/C [4] [%]	Average change in weight [5] [%]	Average change in weight [6] [%]	Average change in weight [7] [%]	Relative activity [8]	further results
COc1ccc(S(=O)(=O)NN(C)S(=O)(=O)c2ccc(C)cc2)cc1	116	162	7.8	2.9	7.7	91	T/C [1]: 162%; Average survival time ([2]; 50 mg/kg): 15 days and 13.2 days; T/C [3]: 143%
CN(NC(=O)c1ccccc1)C(=O)c1ccccc1		97				10	
Cc1ccc(S(=O)(=O)NN(C)S(=O)(=O)c2ccc(Cl)cc2)cc1		141	5.5	-4.6	5.1	163	Average survival time [9]: 13 days; Average survival time [3]: 10 days
Cc1ccc(S(=O)(=O)N(C)NS(=O)(=O)c2ccccc2)cc1	162	162			2	112	Average survival time [2]: 15 days; Average change in weight [10]: 5.4%; Average change in weight [11]: -1.7%
CN(NS(=O)(=O)c1ccc(Cl)cc1)S(=O)(=O)c1ccc(Cl)cc1						190	
COc1ccc(S(=O)(=O)N(C)NS(=O)(=O)c2ccc(C)cc2)cc1		113	14.8	9.8	12.6	85	
Cc1ccc(S(=O)(=O)N(C)NS(=O)(=O)c2ccc(Cl)cc2)cc1	188	188	10	6	3.7	126	T/C [3]: 121%
O=S(=O)(NNS(=O)(=O)c1ccccc1)c1ccccc1						0	
Cc1ccc(S(=O)(=O)N(C)NS(=O)(=O)Cc2ccccc2)cc1						136	
Cc1ccc(S(=O)(=O)NN(C)S(=O)(=O)c2ccc(C)cc2)cc1						100	

From ChEMBL document CHEMBL1123531, “1,2-bis(arylsulfonyl)hydrazines. 2. The influence of arylsulfonyl and aralkylsulfonyl substituents on antitumor and alkylating activity” (1986)
